Results on 89 compounds are retold here after PubChem BioAssay AID1899 (The Scripps Research Institute Molecular Screening Center, 2009).

Among all 300,000 compounds or so, about 1,000 (0.33%) were called active.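 How the source made its calls: active means inhibition above the mean of all tested compounds plus 3 SD, set per screening campaign (cut at about 45% in these data); inactive means the rest.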 Only a selection was taken, and actives are over-represented in it overall.

For this assay, the system named is HCV core protein (residues 1-106) dimerization. As to the kind of experiment: inhibitors of HCV core protein dimerization, primary screen, biochemical, TR-FRET, high-throughput (AID 1899). The following applies: TR-FRET GST/Flag-core106 dimerization, 1536-well; at 5 µM; hits give high values. In short, it runs like this: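 assay system = GST-tagged and Flag-tagged HCV core protein residues 1-106 | controls = unlabelled core106 and no-GST-core106 wells | incubation = compound-protein-antibody incubation 4 h at 22.5 °C | probe or stimulus = Eu donor and XL665 acceptor anti-tag antibodies | read-out = % inhibition based on acceptor/donor emission ratio | signal = TR-FRET 671 and 617 nm emission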
On the technique in general: In TR-FRET formats the signal depends on donor and acceptor labels being close together.
By inhibition is commonly meant the drop in the measured response relative to a control, in per cent. With `O=c1nc2s/c(=C\c3ccco3)c(=O)n2nc1Cc1ccccc1`, the inhibition is 22.3% (inactive).

Take `O=C(NNC(=S)NC(=O)c1cn(-c2ccccc2)nc1-c1ccccc1)c1ccncc1`: the inhibition is -3.87% (inactive).

Consider `Cc1noc(/C=C/c2ccco2)c1S(=O)(=O)N1CCC(C(=O)N2CCc3ccccc32)CC1`, for which the inhibition was 66.4% (active).

For the compound `Cc1ccc(C(=O)Nc2cccc3ncccc23)cc1[N+](=O)[O-]`, the inhibition is 4.3% (inactive).

As to `CC(c1ccco1)N(C(=O)c1ccc(S(=O)(=O)N2CCCCC2)cc1)c1ccccn1` (centres undefined), the inhibition is -1.02% (inactive).

On to `Cn1cc(-c2ccccc2)cc(C#N)c1=O`, for which the inhibition was 7.52% (inactive).

As to `CC(=O)N1CCN(C(=O)c2cc(-c3ccc(C)o3)nc3ccccc23)CC1`, the inhibition is 1.32% (inactive).

For `CCN1C(=NCCc2cccnc2)N[C@@H](c2ccccc2)[C@H](C(=O)OC)[C@H]1C`, the inhibition is 8.18% (inactive).

Take `COC(=O)CCCC1=CC2=CC(=O)C(C)(OC(=O)c3cccs3)C(=O)C2=CN1c1cccc(C#N)c1` (centres undefined): the inhibition is 47.4% (active).

In the case of `COC(=O)CCCC1=CC2=CC(=O)C(C)(OC(=O)c3cccs3)C(=O)C2=CN1CC1CC1` (centres undefined), the inhibition was -6.02% (inactive).

On to `CCCn1c(O)c(CN2CCCC(C)C2)c(C)c(C#N)c1=O` (centres undefined), for which the inhibition was -8.8% (inactive).

For `Cc1cc2nc3c(=O)n(Cc4ccccc4)c(=O)[nH]c3nc2cc1N`, the inhibition is 7.8% (inactive).

Consider `CN(C(=O)CC1C(=O)NCCN1Cc1ccc(F)cc1Cl)C1CCCCC1` (centres undefined), for which the inhibition is -6.47% (inactive).

Take `Cc1nc2c(c(C)nn2-c2ccccc2)c(C)c1C`: the inhibition was -4.33% (inactive).

Take `O=C(CCCN1C(=O)/C(=C/c2ccccc2)SC1=S)Nc1ccc(O)cc1`: the inhibition is 0.73% (inactive).

Take `COc1cccc2c(C)c(C(=O)O)[nH]c12`: the inhibition was 52.9% (active).

With `COc1cc(/C=N/NC(=O)c2cc(C)n(-c3ccc(F)cc3)c2C)cc(OC)c1O`, the inhibition was 4.09% (inactive).

Turning to `CN(C(=O)COC(=O)c1nc(Cl)ccc1Cl)C1CCS(=O)(=O)C1` (centres undefined), the inhibition was 5.01% (inactive).

For the compound `O=C(Nc1cccc2ncccc12)C(Cl)(Cl)Cl`, the inhibition is -1.9% (inactive).

In the case of `O=C(NCc1cccs1)c1cc(-c2ccccn2)nc2ccc(Br)cc12`, the inhibition was 49.3% (active).

As for `Cc1ccc(S(=O)(=O)NCCC(=O)OCC(=O)N(C)c2ccccc2)cc1`, the inhibition was -0.65% (inactive).

Take `Cc1ccc(-c2cc(C(=O)N/N=C/C=C/c3ccco3)c3ccccc3n2)cc1C`: the inhibition is 68.2% (active).

Turning to `CCc1ccc(NC(=O)CN2C(=O)CSC2=O)cc1`, the inhibition was -2.17% (inactive).

As for `Clc1ccccc1CSc1nnc(-c2ccco2)c(-c2ccco2)n1`, the inhibition is 60.8% (active).

With `CCOC(=O)CSC1=C(C#N)C(c2sccc2C)CC(=O)N1` (centres undefined), the inhibition was 6.38% (inactive).

Consider `O=C(COc1ccc([N+](=O)[O-])cc1)Nc1ccc(N2CCCC2)cc1`, for which the inhibition was 9.26% (inactive).

For `CN1CCN(C(=O)N2c3ccccc3CCc3ccccc32)CC1`, the inhibition is -2.2% (inactive).

Take `Cc1ccc(CSCC2Nc3ccc(C(=O)N4CCN(c5ccc(F)cc5)CC4)cc3NC2=O)cc1` (centres undefined): the inhibition is 67% (active).

In the case of `CC1(OC(=O)CCc2ccccc2)C(=O)C=C2C=C(c3ccc(C#N)cc3)N(CCc3ccccn3)C=C2C1=O` (centres undefined), the inhibition is 13.8% (inactive).

Consider `Cc1ccc(NC(=O)c2cc(-c3ccc(C)o3)nc3ccccc23)nc1`, for which the inhibition was 49.3% (active).

For `Cc1ccc(N2NC(=O)/C(=C/C=C/c3ccco3)C2=O)cc1C`, the inhibition was 13.5% (inactive).

As to `CCOc1ccc(-c2nnn(CC(=O)N3CCN(c4ccc(OC)cc4)CC3)n2)cc1OCC`, the inhibition was 7.89% (inactive).

Turning to `Cc1ccc(Cc2cnc(NC(=O)/C(C#N)=C/c3ccc(-c4cccc([N+](=O)[O-])c4)o3)s2)cc1`, the inhibition is 46.7% (active).

For the compound `O=C(Nc1ccc(-n2ccnc2P(=O)(O)c2ccccc2)cc1)c1ccccc1Br`, the inhibition was 3.36% (inactive).

As for `Cc1cc(C2=NNC(=Nc3ccc(S(=O)(=O)N4CCOCC4)cc3)SC2)c(C)n1CC1CCCO1` (centres undefined), the inhibition is 55.5% (active).

On to `CC(C)C(C)(C#N)NC(=O)CSc1nc2scc(-c3ccccc3)c2c(=O)[nH]1` (centres undefined), for which the inhibition was 13.3% (inactive).

Regarding `CCNC(=O)c1sccc1-n1cccc1`, the inhibition was 0.55% (inactive).

As for `CC(=O)c1ccc(S(=O)(=O)N2CCN(C(=O)/C=C/c3ccc4ccccc4n3)CC2)cc1`, the inhibition is 34.5% (inactive).

For the compound `O=C(N/N=C/C=C/c1ccco1)c1cccs1`, the inhibition is 11.6% (inactive).

On to `CS(=O)(=O)c1ccc2c(c1)SC1=NC(=O)/C(=C/c3ccco3)C(=N)N12`, for which the inhibition was 79.4% (active).

On to `O=C(NCCN1CCN(C(=O)c2cccc([N+](=O)[O-])c2)CC1)C(=O)NCc1ccc(Cl)cc1`, for which the inhibition is -0.22% (inactive).

On to `Cc1ccc(C)c(NS(=O)(=O)c2c(C)[nH]c(C)c2C(=O)N2CCCCC2)c1`, for which the inhibition is -13.2% (inactive).

`Cn1cncc1COC(=O)c1ccc(Cl)cc1`: the inhibition is 1.11% (inactive).

For the compound `Cc1ccc(NC(=O)c2c(NC(=O)CCC(=O)O)sc3c2CCCCC3)cc1`, the inhibition was 47.6% (active).

As for `CCOc1ccc(C(=O)Nc2ccncc2)cc1`, the inhibition was -4.79% (inactive).

On to `Cc1cccc(C2=N/C(=C/c3cccs3)C(=O)O2)c1`, for which the inhibition is 2.89% (inactive).

On to `O=C(O)CCCC(=O)N1N=C(c2ccco2)CC1c1ccco1` (centres undefined), for which the inhibition was -3.41% (inactive).

For the compound `CCC(C)Cn1c(O)cc2nn(-c3nc4ccccc4s3)c(=O)c-2c1C` (centres undefined), the inhibition is 55.2% (active).

In the case of `COc1ccccc1N(CC(=O)Nc1ccc(C(F)(F)F)cc1)S(C)(=O)=O`, the inhibition was -4.98% (inactive).

`CN(CCC(=O)Nc1cc(S(=O)(=O)N(C)C)ccc1Cl)CC(=O)Nc1ccc(F)cc1`: the inhibition was -16.6% (inactive).

For `C=CCN1C=C2C(=O)C(C)(OC(=O)CCc3ccccc3)C(=O)C=C2C=C1c1ccc(C#N)cc1` (centres undefined), the inhibition was 49% (active).

As to `Cc1ccc(NS(=O)(=O)c2c(C)[nH]c(=O)[nH]c2=O)cc1C`, the inhibition is -1.79% (inactive).

In the case of `CCn1cc(C(=O)N2CC(C)CC(C)C2)c(=O)c2cc(S(=O)(=O)N3CCCC3)ccc21` (centres undefined), the inhibition was -3.07% (inactive).

With `Cc1nn(CC(=O)N/N=C/c2ccc(F)cc2)c(C)c1[N+](=O)[O-]`, the inhibition was -5.44% (inactive).

Take `COc1ccc2oc(=O)c(C(=O)NCc3ccccn3)cc2c1`: the inhibition was -1.18% (inactive).

Consider `O=[N+]([O-])C(=c1ccc2c(c1)N1C3=C(CCCC3)CC3CCCCC31N=2)[N+](=O)[O-]` (centres undefined), for which the inhibition is 62.9% (active).

As for `COc1cc(NC(=O)C2=CC(c3ccc(C)cc3)=NS(=O)(=O)N2C)cc(OC)c1OC`, the inhibition was 1.17% (inactive).

With `CCN(CC(=O)NC1CCS(=O)(=O)C1)c1nc(-c2cccnc2)nc2ccccc12` (centres undefined), the inhibition was -0.09% (inactive).

Regarding `CCC(=O)Nc1c(C)n[nH]c1C`, the inhibition is 1.83% (inactive).

Consider `N#CC1=C(N)Oc2c(sc3ccccc23)C1c1ccco1` (centres undefined), for which the inhibition was 54.5% (active).

Consider `O=C(N=C1SC2CS(=O)(=O)CC2N1c1cc(Cl)ccc1Cl)C1CC1` (centres undefined), for which the inhibition is -2.57% (inactive).

Consider `COc1cccc(OC)c1CN(C)C(=O)c1cnccc1C(F)(F)F`, for which the inhibition is -2.76% (inactive).

Regarding `O=C(c1cc(C(=O)N2CCN(c3ccc(F)cc3)CC2)cc([N+](=O)[O-])c1)N1CCN(c2ccc(F)cc2)CC1`, the inhibition is 19% (inactive).

For `COc1ccc(OC)c(CNC(=O)c2cc(=O)[nH]c3ccc(S(=O)(=O)N4CCCC4)cc23)c1`, the inhibition was 0.99% (inactive).

As to `C/C(=N\NC(=O)CC(C)C)c1c(C(F)(F)F)[nH]n(-c2nc3ccccc3s2)c1=O`, the inhibition is -0.73% (inactive).

With `Cc1ccc(CN(N=Nc2nonc2N)c2nonc2N)c(C)c1`, the inhibition was 0.98% (inactive).

With `CCOc1ccccc1NC(=O)Cn1nnc(C(=O)NCc2cccs2)c1N`, the inhibition is -5.57% (inactive).

As to `Nc1nonc1-n1nnc(C(=O)N/N=C/C2CCCCC2)c1-c1ccccc1`, the inhibition was -6.4% (inactive).

Regarding `CCC(c1nnnn1Cc1ccco1)N(CCc1ccccc1)Cc1cc2ccc(OC)cc2[nH]c1=O` (centres undefined), the inhibition was 14.3% (inactive).

For the compound `Cc1ccc(C(=O)N/C(=C/c2ccc(-c3cccc([N+](=O)[O-])c3)o2)C(=O)NCCCN(C)C)cc1`, the inhibition is -11.9% (inactive).

Turning to `C[C@H]1CCC(=O)N([C@H](CSc2ccccc2)Cc2ccccc2)CC1`, the inhibition was -3.23% (inactive).

For `COc1ccc(C(=O)COC(=O)Cn2cnc3c2c(=O)n(C)c(=O)n3C)c(OC)c1`, the inhibition is -0.66% (inactive).

With `Cc1c(C(=O)N/N=C/c2ccccc2)[nH]c2c([N+](=O)[O-])cccc12`, the inhibition was 2.99% (inactive).

As to `Cn1c2ccccc2c(=O)c2c(=O)n(Cc3ccco3)c(COc3ccccc3)nc21`, the inhibition is 47.9% (active).

Regarding `CC(C)NC(=O)NC(=O)COC(=O)c1ccc(NC(=O)CC#N)cc1`, the inhibition is -2.82% (inactive).

Consider `CC(C)c1ccccc1OCC(O)CN(CC(O)COc1cccc2ccccc12)C(C)C` (centres undefined), for which the inhibition is -10.3% (inactive).

`COc1ccc(NC(=O)CCNC(=O)Cn2ccc3ccccc3c2=O)c(OC)c1`: the inhibition was -5.48% (inactive).

Turning to `O=S(=O)(Nc1ccc(O)c2ccccc12)c1ccc(OC(F)(F)F)cc1`, the inhibition was -9.45% (inactive).

In the case of `O=C1Nc2cc(C(=O)N3CCN(c4ccc(F)cc4)CC3)ccc2NC1CSCc1cccc(F)c1` (centres undefined), the inhibition was 17.5% (inactive).

Regarding `CN(C)c1ccc(C(=S)N2CCN(C(=S)Nc3ccc(Cl)cc3)CC2)cc1`, the inhibition is 13% (inactive).

Take `Cc1cc(C)cc(NC(=O)NCc2ccccn2)c1`: the inhibition is -2.74% (inactive).

Take `Cc1ccc(N=C2NC(=O)/C(=C/C=C/c3ccco3)S2)cc1C`: the inhibition was 61.8% (active).

On to `CCC(C)(C)n1nnnc1CN1CCN(c2nc3ccc(C)cc3cc2C#N)CC1`, for which the inhibition is 20.6% (inactive).

As to `CCOC(=O)N1CCN(C(=O)CSc2nc(C)nc3c2c(=O)n(C)c(=O)n3C)CC1`, the inhibition was -1.3% (inactive).

As to `Fc1ccc(-c2ccc(NCCN3CCOCC3)nn2)cc1`, the inhibition is -9.05% (inactive).

As for `COc1ccc(/C=C/C(=O)NC(=S)N2CCCC(C(N)=O)C2)cc1` (centres undefined), the inhibition is -10.7% (inactive).

As to `COC(=O)CCCC1=CC2=CC(=O)C(C)(OC(=O)c3cccs3)C(=O)C2=CN1CC(C)C` (centres undefined), the inhibition was 11.6% (inactive).

Consider `Cc1cc(S(=O)(=O)N2CCOCC2)ccc1OCC(=O)Nc1cccc(C(F)(F)F)c1`, for which the inhibition is 0.78% (inactive).

As for `O=C(c1ccccc1)N1CCN(C(=O)c2cc3nc(-c4ccccc4)cc(C(F)(F)F)n3n2)CC1`, the inhibition is -5.71% (inactive).
